Bioassay records (PubChem)
Only some compounds are listed: those with a hit (about 4.1% of all), similar ones and a draw of the others.
AHR activator = activates the human aryl hydrocarbon receptor. P35869. AHR-responsive luciferase reporter cells, luminescence. activation, % at 5 µM. 320,000 compounds, 2.5% hits. AID 2796; in the data active = activation above about 47%;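 also: 0% = vehicle wells and 100% = reference agonist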
Target sequence (P35869 whole entry, looked up): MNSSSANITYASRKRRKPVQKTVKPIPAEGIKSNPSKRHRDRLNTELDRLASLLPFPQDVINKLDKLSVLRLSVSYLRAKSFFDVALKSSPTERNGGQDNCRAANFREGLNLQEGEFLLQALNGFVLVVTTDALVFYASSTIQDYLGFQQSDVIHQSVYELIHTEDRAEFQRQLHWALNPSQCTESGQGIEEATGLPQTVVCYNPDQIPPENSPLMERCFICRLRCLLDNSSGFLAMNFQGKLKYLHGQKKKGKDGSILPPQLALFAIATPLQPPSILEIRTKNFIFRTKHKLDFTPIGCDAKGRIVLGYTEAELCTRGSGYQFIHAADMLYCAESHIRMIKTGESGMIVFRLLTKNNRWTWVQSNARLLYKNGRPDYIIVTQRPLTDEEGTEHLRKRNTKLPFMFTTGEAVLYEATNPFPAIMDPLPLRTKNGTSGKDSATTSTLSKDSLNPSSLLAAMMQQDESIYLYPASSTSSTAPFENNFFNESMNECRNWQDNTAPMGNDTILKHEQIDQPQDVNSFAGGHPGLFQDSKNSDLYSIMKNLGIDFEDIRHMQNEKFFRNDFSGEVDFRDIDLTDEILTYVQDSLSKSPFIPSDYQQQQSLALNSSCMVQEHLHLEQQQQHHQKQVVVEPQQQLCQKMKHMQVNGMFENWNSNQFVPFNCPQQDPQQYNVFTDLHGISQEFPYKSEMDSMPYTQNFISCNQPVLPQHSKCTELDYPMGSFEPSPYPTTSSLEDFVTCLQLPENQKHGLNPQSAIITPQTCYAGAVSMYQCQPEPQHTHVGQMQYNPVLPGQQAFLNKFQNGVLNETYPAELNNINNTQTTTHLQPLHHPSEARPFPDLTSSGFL
Efflux pump inh = inhibitors of Candida antifungal efflux pumps expressed in yeast; S. cerevisiae Candida pump triplex, Nile Red efflux; inhibition, % at 10 µM; 330,000 compounds, 0.44% hits; AID 485275;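 active = plate passing quality check with inhibition over a set limit, or well fluorescence over plate mean plus 4 SD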;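 also: Nile Red retained in pooled yeast measured as flow cytometry median fluorescence; 0% = buffer negative control and 100% = Enniatin B positive control; higher means more Nile Red kept so more efflux inhibition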
SMARCA2 act = increases SMARCA2 function in MMTV reporter cells | MG213 cells, MMTV-luciferase reporter, dexamethasone, overnight | activation, % at 9.1 µM | 370,000 compounds, 1% hits; in the data active = activation above about 7.8%;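 also: 0% = vehicle wells and 100% = reference activator wells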
H9c2 TAG inh = reduces triacylglycerol accumulation in H9c2 cells; Nile Red lipid (TAG) fluorescence; cells loaded with 200 µM oleic acid; inhibition, % at 12.5 µM; 230,000 compounds, 0.66% hits;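 active = pattern-corrected inhibition of lipid staining of at least 50% with the nuclear-stain viability signal not falling by more than 50%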;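 also: 0% = DMSO wells and 100% = triacsin C control wells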
Tb MetRS inh = blocks T. brucei methionyl-tRNA synthetase activity. purified T. brucei MetRS, ATP depletion, Kinase-Glo luminescence. inhibition, % at 11.9 µM. 360,000 compounds, 0.4% hits;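 active = inhibition above a per-plate cutoff of the control wells' mean inhibition plus 3 SD, cut at about 5.5% in these data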;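 also: 0% = DMSO wells median and 100% = median of wells with control inhibitor compound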
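Material – parasite MetRS enzyme · Medium – HEPES-MgCl2-KCl buffer plus DTT, spermine, BSA, pyrophosphatase · Reagent – ATP, methionine and E. coli bulk tRNA substrates · Times – 15 min enzyme-compound preincubation, 2 h reaction, 10 min detection, 25 °C · Measured by – luminescence of leftover ATP · Evaluation – percent inhibition relative to median high and low control wells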
* marks the source's active call; other numbers are inactive results; / = no result shown.

SMILES | AHR activator | Efflux pump inh | SMARCA2 act | H9c2 TAG inh | Tb MetRS inh
COc1ccccc1NC(=O)c1nnn(CC(=O)Nc2ccccc2)c1N | 47* | 0 | 1 | 5 | 0
Cc1ccc(S(=O)(=O)N2CCCC2C(=O)N2CCN(c3ccccc3)CC2)cc1 (stereo unspecified) | / | / | 5 | / | /
COC(=O)[C@]12C[C@H](CC(=O)NCc3cccc(C(F)(F)F)c3)C(=O)N(Cc3ccccc3)C1=C[C@H](C(C)C)O[C@@H]2C1CC1 | / | / | 0 | / | /
C#CCN(Cc1ccco1)C(=O)c1nnc2c3ccccc3n(S(=O)(=O)c3ccccc3)c2n1 | / | / | 3 | / | /
CSc1ccccc1C(=O)Nc1nc2ccccc2[nH]1 | 68* | 0 | 7 | 2 | 0
O=C(CSCc1ccccc1Cl)N1CCN(c2ccccn2)CC1 | 7 | 0 | 3 | / | -1
Cc1cc(NCc2ccccn2)n2ncc(-c3ccccc3)c2n1 | 74* | 0 | -3 | 25 | 3
CCOc1ccccc1NC(=O)c1cc(SC)ccc1Cl | 72* | 0 | -2 | 1 | 0
COc1ccccc1C(=O)O/N=C(\N)c1ccc(Cl)cc1 | 69* | 0 | 6 | / | -1
N#C/C(=N\Nc1ccccc1)C(=N)N1CCCCCC1 | 14 | 0 | 2 | 2 | 1
Cc1cc(C)[n+]2[nH]c(N)c(N=Nc3ccccc3)c2n1 | 70* | 0 | 1 | 12 | 0
COC(=O)C12C=C3CC(c4ccc(OC)cc4)=C3C(=O)N1Cc1[nH]c3ccccc3c1C2 (stereo unspecified) | / | / | -3 | / | /
Cc1cc(O)c(-c2cc(O)c(C)cc2O)cc1O | 52* | 0 | -1 | / | -1
Nc1nonc1C(=Nc1ccc(Br)cc1)NO | 66* | 0 | 0 | -8 | -1
NC(=O)C1CCN(c2nc(-c3ccccc3Br)cs2)CC1 | 65* | 0 | 2 | / | /
Cc1ccc(Sc2cc(C(=O)NCCN(C)C)c3ccccc3n2)cc1 | 1 | 0 | -2 | / | 0
Cc1cccc(Cl)c1OCCCn1ccnc1 | 58* | 0 | -2 | -5 | 0
C(=N\Nc1ncnc2sc3c(c12)CCC3)/c1cccs1 | 56* | 0 | -3 | / | -1
C/C(=N\NC(=O)c1ccccc1O)c1ccc(NC(=O)Cc2ccccc2)cc1 | 52* | 0 | 4 | 11 | 0
CCOc1ccc(OCC)c(NC(=O)C2CCCN2S(=O)(=O)c2cccc3cccnc23)c1 (stereo unspecified) | 47* | 0 | 1 | 6 | 0
COC(=O)c1c(NC(=O)c2cccnc2)sc(C)c1C | 71* | 0 | / | 3 | 0
COC(=O)[C@]12C[C@H](CC(=O)NCCCN3CCCC3=O)C(=O)N(CCc3ccc(OC)c(OC)c3)C1=C[C@H](C(C)C)O[C@@H]2C1CC1 | / | / | 0 | / | /
Fc1ccc(-c2noc(-c3ccc4c(c3)CCO4)n2)cc1 | 62* | 0 | 4 | -2 | 0
C/C(=C/c1[nH]c(N)[n+](CC2CC2)c1Cc1ccccc1)Cn1[nH]c(=O)n(-c2ccccc2)c1=O | / | / | -3 | / | /
COc1ccc(C(=O)Nc2ccccc2C(=O)Nc2ccncc2)cc1 | 61* | 0 | 2 | 45 | 0
SMILES | AHR activator | Efflux pump inh | SMARCA2 act | H9c2 TAG inh | Tb MetRS inh
Clc1ccc(-n2c(SCc3cccc4ccccc34)nnc2-c2ccccn2)cc1 | / | / | -7 | / | /
Cc1ccccc1CN1CCCCC(NC(=O)Nc2cccc([N+](=O)[O-])c2)C1=O (stereo unspecified) | / | / | -1 | / | /
COC(=O)CN1C(=S)N(c2ccc(F)cc2)C(=O)C1CC(=O)Nc1ccc(F)cc1 (stereo unspecified) | -1 | 0 | 0 | 5 | 1
O=c1oc2ccccc2n1CCn1c2ccccc2c2nc3ccccc3nc21 | 22 | 0 | 0 | -29 | 0
O=C(CSCC(=O)N1CCOCC1)Nc1nc(-c2ccc3c(c2)OCO3)cs1 | 50* | 0 | 5 | 4 | 0
Cc1cc(N)n2ncc(-c3ccc(Cl)cc3)c2n1 | 69* | 0 | 7 | 2 | 0
COc1cccc(NC(=O)Nc2cc(C)on2)c1 | 7 | 0 | 6 | -6 | 0
CCc1ccc2nc(SCC(=O)N3CC(=O)Nc4ccccc43)c(C#N)cc2c1 | 32 | 0 | 1 | 51* | 0
COc1cccc(C(=O)N/N=C(\C)c2ccc(NC(=O)Cc3ccccc3)cc2)c1OC | / | 0 | -1 | -44 | 0
Cc1c(/C=N/NC(=O)C(NC(=O)c2ccc3c(c2)OCO3)C(C)C)c2ccccc2n1C (stereo unspecified) | 51* | 0 | -4 | / | 1
COc1cc2c(=O)n(Cc3ccco3)c(=O)n(CC(=O)c3ccc(Br)cc3)c2cc1OC | 3 | 0 | -2 | 14 | -2
CC(C)NC(=O)CNc1ccc(C(F)(F)F)cc1[N+](=O)[O-] | 52* | 0 | 0 | 4 | 0
COc1cc(NC(=O)c2c(F)c(F)c(F)c(F)c2F)c(OC)cc1Cl | 28 | 0 | 0 | / | 1
O=C(NC1CCCCCCC1)c1ccc2c(c1)OCO2 | 69* | 0 | 6 | -19 | 1
O=C(Nc1ccccc1C(=O)Nc1ccccc1)c1ccco1 | 76* | 0 | 4 | / | 0
COc1cccc(CNC(=O)c2ccc3c(c2)N(C)CCS3)c1OC | 56* | 0 | 1 | 5 | 0
O=C(CSc1nnc2ccc(-c3cccnc3)nn12)Nc1ccc(F)cc1F | 79* | 0 | -4 | 10 | -1
CNCc1ccccc1OCC(=O)Nc1ccccc1OC | 69* | 0 | 2 | / | -1
CC(=O)c1cc(-c2cccc(C#N)c2)c(=O)n2c1CCC2 | / | / | 0 | / | /
CCOC(=O)COc1c(OC)cc(Cl)cc1C1Nc2ccccc2C(=O)N1c1cccc(C)c1 (stereo unspecified) | 1 | 0 | 0 | / | -1
O=C(CCl)Nc1ccc(-c2ccccc2)cc1 | -1 | 0 | -11 | 56* | 0
COc1cc2c(cc1OC)CN(CC(=O)Nc1ccccc1SC)CC2 | -1 | 0 | -5 | -3 | -1
Cc1ccc(NC2CCCN(C(=O)C3CCCCC3)C2)cc1C (stereo unspecified) | 60* | 0 | -1 | -23 | -1
O=C(OCc1cn(Cc2ccc(F)cc2)nn1)N1CCCC1 | / | / | -1 | / | /
Cc1nc2c3cnn(-c4ccccc4)c3ncn2n1 | 69* | 0 | -2 | 9 | 0
SMILES | AHR activator | Efflux pump inh | SMARCA2 act | H9c2 TAG inh | Tb MetRS inh
O=C(Cc1cccs1)N/N=C/C=C/c1ccccc1[N+](=O)[O-] | 6 | 0 | 3 | -4 | 2
O=C(CN1C(=O)COc2ccccc21)c1cccc(Cl)c1 | 6 | 0 | -2 | / | -1
O=C(NC1CCCC1)C1(C(=O)C2CC2)CC(c2ccccn2)=NO1 (stereo unspecified) | / | / | 1 | / | /
CC(C)c1c(C(=O)N/N=C/c2ccco2)nnn1-c1nonc1N | -1 | 0 | -3 | / | 0
Cn1c(=O)n(CCc2ccccc2)c(=O)c2c1nc1n2CCN1Cc1ccco1 | 66* | 0 | -3 | 10 | 0
COc1ccc(C(=O)Nc2ccccc2C(=O)Nc2ccc(C(=O)O)cc2)cc1 | 1 | 0 | 2 | -11 | 2
Cc1ccc(/C=N/NC(=O)c2csc3c2CCCC3)cc1 | 9 | 0 | 2 | 47 | 0
